{
  "source": "ChEMBL document CHEMBL4814077",
  "about": "“Discovery of Surfactins as Inhibitors of MicroRNA Processing Using Cat-ELCCA” (ACS Med Chem Lett, 2021)",
  "key": {"microRNA 21 [1]": {"tested_on": "microRNA 21", "assay": "Inhibition of Dicer-mediated pre-miRNA-21 (unknown origin) processing using […] as substrate incubated for 15 mins by cat-ELCCA assay", "type": "nucleic-acid assay", "in_short": "(§1)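 Cat-ELCCA format with immobilized pre-miRNA (pre-miR-21, or pre-let-7d as a related control substrate) processed by excess Dicer. Integrity of the terminal loop is read by trans-cyclooctene/methyltetrazine click ligation of modified HRP, giving chemiluminescent signal amplification. Assay buffer contains detergent. Dose–response curves give IC50 values reported as 95% confidence intervals.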"}, "Pre-let-7d miRNA [2]": {"tested_on": "Pre-let-7d miRNA", "assay": "Inhibition of Dicer-mediated pre-let-7d miRNA (unknown origin) processing using […] as substrate incubated for 15 mins by cat-ELCCA assay", "type": "nucleic-acid assay", "in_short": "as §1"}, "microRNA 21 [3]": {"target": "microRNA 21", "assay": "Binding affinity to pre-miRNA-21 (unknown origin) by SPR assay", "type": "nucleic-acid assay"}, "Pre-let-7d miRNA [4]": {"target": "Pre-let-7d miRNA", "assay": "Binding affinity to pre-let-7d miRNA (unknown origin) by SPR assay", "type": "nucleic-acid assay"}, "microRNA 21 [5]": {"tested_on": "microRNA 21", "assay": "Inhibition of pre-miRNA-21 (unknown origin) assessed as reduction in miRNA/Dicer interaction at 10 to 120 uM incubated for 40 mins by EMSA assay", "type": "nucleic-acid assay", "conditions": "dose 10-120 µM"}, "microRNA 21 [6]": {"tested_on": "microRNA 21", "assay": "Inhibition of pre-miRNA-21 maturation in human HeLa cells transfected with firefly luciferase reporter gene assessed as reduction in luciferase gene expression at 100 uM incubated for 48 hrs by pmiRGlo-dual luciferase reporter assay", "type": "cell-based", "in_short": "(§2)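 HeLa cells transiently transfected with pmiRGLO dual-luciferase reporters carrying miRNA target sites (miR-21 or let-7d) in the firefly luciferase 3′ UTR. Cells treated at 100 μM; luminescence read after 48 h. miR-21 mismatch reporter and empty-vector controls were included. Significance given as p values.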"}, "Pre-let-7d miRNA [7]": {"tested_on": "Pre-let-7d miRNA", "assay": "Inhibition of pre-let-7d miRNA maturation in human HeLa cells transfected with firefly luciferase reporter gene assessed as reduction in luciferase gene expression at 100 uM incubated for 48 hrs by pmiRGlo-dual luciferase reporter assay", "type": "cell-based", "in_short": "as §2"}, "HeLa": {"tested_on": "HeLa", "assay": "Cytotoxicity against human HeLa cells assessed as reduction in cell viability at 100 uM incubated for 48 hrs by CellTiter Glo assay", "type": "cell-based"}},
  "note": "Activity calls are given as the source filed them. The rule behind the calls is not given here. *1 amine or outer side, *2 acyl side, *3 side chain or, on linkers, in order; H or OH if unused. Where a SMILES comes first, the peptide text is derived from it. Bridges are numbered along the chain shown (N, C = ends). The star is where a group is joined. ξ: configuration not given here. Pentadecanoyl(3ξ-OH,15-Gua) = N=C(N)NCCCCCCCCCCCCC(O)CC(=O)*; X1 = CCC(C)CCCCCCCCC(CC(=O)[*:1])O[*:2]; X7 = CC(C)CCCCCCCCCC(CC(=O)[*:1])O[*:2]; X3 = CC(C)CCCCCCCCC(CC(=O)[*:1])O[*:2]; X5 = CCC(C)CCCCCCC(CC(=O)[*:1])O[*:2]; X2 = CCCCCCCCCCCC(CC(=O)[*:1])O[*:2]; X4 = CCCCCCCCCCC(CC(=O)[*:1])O[*:2]; X6 = CCCCCCCCCC(CC(=O)[*:1])O[*:2]",
  "data": [
    {"smiles": "CC(C)[C@@H]1NC(=O)[C@@H](C(C)C)NC(=O)[C@@H](NC(=O)CC(O)CCCCCCCCCCCCNC(=N)N)[C@@H](C)OC(=O)[C@@H](C)NC(=O)[C@@H](CC(N)=O)NC(=O)[C@@H]([C@H](C)O)NC1=O", "note": "(stereo partly drawn)", "values": [
      {"measurement": "inhibition", "setting": "microRNA 21 [1]", "result": "inactive"},
      {"measurement": "inhibition", "setting": "Pre-let-7d miRNA [2]", "result": "inactive"}
    ]},
    {"smiles": "CCC(C)CCCCCCCCC1CC(=O)N[C@@H](CCC(=O)O)C(=O)N[C@@H](CC(C)C)C(=O)N[C@@H](CC(C)C)C(=O)N[C@@H](C(C)C)C(=O)N[C@@H](CC(=O)O)C(=O)N[C@@H](CC(C)C)C(=O)N[C@@H](CC(C)C)C(=O)O1", "note": "(stereo partly drawn) (ELLVDLL; linker N-C via X1)", "values": [
      {"measurement": "IC50", "setting": "microRNA 21 [1]", "result": 38, "unit": "µM"},
      {"measurement": "inhibition", "setting": "microRNA 21 [1]", "result": "Dose-Dependent Effect"},
      {"measurement": "IC50", "setting": "Pre-let-7d miRNA [2]", "result": 54, "unit": "µM"},
      {"measurement": "inhibition", "setting": "Pre-let-7d miRNA [2]", "result": "Dose-Dependent Effect"},
      {"measurement": "Kd", "setting": "microRNA 21 [3]", "result": 0.78, "unit": "µM"},
      {"measurement": "Kd", "setting": "Pre-let-7d miRNA [4]", "result": 1.2, "unit": "µM"},
      {"measurement": "inhibition", "setting": "microRNA 21 [5]", "result": "inactive"},
      {"measurement": "inhibition", "setting": "microRNA 21 [6]", "result": "Active"},
      {"measurement": "inhibition", "setting": "Pre-let-7d miRNA [7]", "result": "inactive"},
      {"measurement": "Activity", "setting": "HeLa", "result": "Toxic"}
    ]},
    {"smiles": "CCCCCCCCCCCC1CC(=O)N[C@@H](CCC(=O)O)C(=O)N[C@@H](CC(C)C)C(=O)N[C@@H](CC(C)C)C(=O)N[C@@H](C(C)C)C(=O)N[C@@H](CC(=O)O)C(=O)N[C@@H](CC(C)C)C(=O)N[C@@H](CC(C)C)C(=O)O1", "note": "(stereo partly drawn) (ELLVDLL; linker N-C via X2)", "values": [
      {"measurement": "IC50", "setting": "microRNA 21 [1]", "result": 48, "unit": "µM"},
      {"measurement": "inhibition", "setting": "microRNA 21 [1]", "result": "Dose-Dependent Effect"},
      {"measurement": "IC50", "setting": "Pre-let-7d miRNA [2]", "result": 54, "unit": "µM"},
      {"measurement": "inhibition", "setting": "Pre-let-7d miRNA [2]", "result": "Dose-Dependent Effect"},
      {"measurement": "Kd", "setting": "microRNA 21 [3]", "result": 0.73, "unit": "µM"},
      {"measurement": "Kd", "setting": "Pre-let-7d miRNA [4]", "result": 1.4, "unit": "µM"}
    ]},
    {"smiles": "CC(C)CCCCCCCCC1CC(=O)N[C@@H](CCC(=O)O)C(=O)N[C@@H](CC(C)C)C(=O)N[C@@H](CC(C)C)C(=O)N[C@@H](C(C)C)C(=O)N[C@@H](CC(=O)O)C(=O)N[C@@H](CC(C)C)C(=O)N[C@@H](CC(C)C)C(=O)O1", "note": "(stereo partly drawn) (ELLVDLL; linker N-C via X3)", "values": [
      {"measurement": "IC50", "setting": "microRNA 21 [1]", "result": 52, "unit": "µM"},
      {"measurement": "inhibition", "setting": "microRNA 21 [1]", "result": "Dose-Dependent Effect"},
      {"measurement": "IC50", "setting": "Pre-let-7d miRNA [2]", "result": 70, "unit": "µM"},
      {"measurement": "inhibition", "setting": "Pre-let-7d miRNA [2]", "result": "Dose-Dependent Effect"},
      {"measurement": "Kd", "setting": "microRNA 21 [3]", "result": 0.43, "unit": "µM"},
      {"measurement": "Kd", "setting": "Pre-let-7d miRNA [4]", "result": 2.5, "unit": "µM"}
    ]},
    {"smiles": "CCCCCCCCCCC1CC(=O)N[C@@H](CCC(=O)O)C(=O)N[C@@H](CC(C)C)C(=O)N[C@@H](CC(C)C)C(=O)N[C@@H](C(C)C)C(=O)N[C@@H](CC(=O)O)C(=O)N[C@@H](CC(C)C)C(=O)N[C@@H](CC(C)C)C(=O)O1", "note": "(stereo partly drawn) (ELLVDLL; linker N-C via X4)", "values": [
      {"measurement": "IC50", "setting": "microRNA 21 [1]", "result": 71, "unit": "µM"},
      {"measurement": "inhibition", "setting": "microRNA 21 [1]", "result": "Dose-Dependent Effect"},
      {"measurement": "IC50", "setting": "Pre-let-7d miRNA [2]", "result": 97, "unit": "µM"},
      {"measurement": "inhibition", "setting": "Pre-let-7d miRNA [2]", "result": "Dose-Dependent Effect"},
      {"measurement": "Kd", "setting": "microRNA 21 [3]", "result": 0.38, "unit": "µM"},
      {"measurement": "Kd", "setting": "Pre-let-7d miRNA [4]", "result": 0.3, "unit": "µM"}
    ]},
    {"smiles": "CCC(C)CCCCCCC1CC(=O)N[C@@H](CCC(=O)O)C(=O)N[C@@H](CC(C)C)C(=O)N[C@@H](CC(C)C)C(=O)N[C@@H](C(C)C)C(=O)N[C@@H](CC(=O)O)C(=O)N[C@@H](CC(C)C)C(=O)N[C@@H](CC(C)C)C(=O)O1", "note": "(stereo partly drawn) (ELLVDLL; linker N-C via X5)", "values": [
      {"measurement": "IC50", "setting": "microRNA 21 [1]", "result": "> 200", "unit": "µM"},
      {"measurement": "IC50", "setting": "Pre-let-7d miRNA [2]", "result": "> 200", "unit": "µM"}
    ]},
    {"smiles": "CCCCCCCCCC1CC(=O)N[C@@H](CCC(=O)O)C(=O)N[C@@H](CC(C)C)C(=O)N[C@@H](CC(C)C)C(=O)N[C@@H](C(C)C)C(=O)N[C@@H](CC(=O)O)C(=O)N[C@@H](CC(C)C)C(=O)N[C@@H](CC(C)C)C(=O)O1", "note": "(stereo partly drawn) (ELLVDLL; linker N-C via X6)", "values": [
      {"measurement": "IC50", "setting": "microRNA 21 [1]", "result": "> 200", "unit": "µM"},
      {"measurement": "IC50", "setting": "Pre-let-7d miRNA [2]", "result": "> 200", "unit": "µM"}
    ]},
    {"smiles": "CC(C)CCCCCCCCCC1CC(=O)N[C@@H](CCC(=O)O)C(=O)N[C@@H](CC(C)C)C(=O)N[C@@H](CC(C)C)C(=O)N[C@@H](C(C)C)C(=O)N[C@@H](CC(=O)O)C(=O)N[C@@H](CC(C)C)C(=O)N[C@@H](CC(C)C)C(=O)O1", "note": "(stereo partly drawn) (ELLVDLL; linker N-C via X7)", "values": [
      {"measurement": "inhibition", "setting": "microRNA 21 [1]", "result": "inactive"},
      {"measurement": "inhibition", "setting": "Pre-let-7d miRNA [2]", "result": "inactive"}
    ]},
    {"smiles": "CC1NC(=O)C(CCC(N)=O)NC(=O)C(C(C)O)NC(=O)C(C(C)C)NC(=O)C(C(C)C)NC(=O)C(NC(=O)CC(O)CCCCCCCCCCCCNC(=N)N)C(C)OC1=O", "note": "(stereo not drawn) ({Pentadecanoyl(3ξ-OH,15-Gua)}-TVVTQA; ester 1-C; configuration not given here)", "values": [
      {"measurement": "inhibition", "setting": "microRNA 21 [1]", "result": "inactive"},
      {"measurement": "inhibition", "setting": "Pre-let-7d miRNA [2]", "result": "inactive"}
    ]}
  ]
}
